# Test results taken from ChEMBL document CHEMBL1124591, “Polyfluoro 1,3-diketones as systemic insecticides” (1989).
# Experiments:
# Assay type in all cases: functional
# [1] = tested on: Calliphoridae; assay: Mortality percentage on day 4 in Blowfly larvae after their exposure to sera for 24 hours, from the cattle administered with the compound at 5 mg/kg
# Outline: (§1)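 Calves given single intraruminal 5 mg/kg in 5 mL PEG-200 (two treated, one vehicle, one untreated). Blood taken pre-dose, 2, 5, 24 h, then daily; serum on saturated dental wick fed to adult stable flies (20/dish) or ~50 first-instar blowflies (27 °C, 55% RH); % mortality after 24 h exposure.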
# [2] = tested on: Calliphoridae; assay: Mortality percentage on day 5 in Blowfly larvae after their exposure to sera for 48 hours, from the cattle administered with the compound at 5 mg/kg
# Outline: (§2)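 Calves given single intraruminal 5 mg/kg in 5 mL PEG-200, with vehicle and untreated controls; serum collected daily and fed on saturated dental wick to adult stable flies (20/dish) or ~50 first-instar blowflies; % mortality read after 48 h exposure.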
# [3] = tested on: Calliphoridae; assay: Mortality percentage on day 7 in Blowfly larvae after their exposure to sera for 24 hours, from the cattle administered with the compound at 5 mg/kg; outline: as §1
# [4] = tested on: Calliphoridae; assay: Mortality percentage on day 6 in Blowfly larvae after their exposure to sera for 24 hours, from the cattle administered with the compound at 5 mg/kg; outline: as §1
# [5] = tested on: Stomoxys calcitrans; assay: In vivo insecticidal activity against adult stable fly in serum collected from calves administered with 0.75 mg/kg
# [6] = tested on: Calliphoridae; assay: In vivo insecticidal activity against Larval blowfly from calves administered with 0.50 mg/kg; conditions: dose 0.5 mg/kg
# Outline: (§3)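 Calves dosed daily intraruminally through implanted rumen tube with diketone in 5 mL PEG-200 (vehicle and untreated controls). Daily serum fed on saturated dental wick to ~50 first-instar blowflies, 27 °C, 55% RH; mortality after 48 h (24 h where noted); day of onset of ≥50% mortality recorded.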
# [7] = tested on: Stomoxys calcitrans; assay: Mortality percentage after on day 2 in Adult stable flies after their exposure to sera for 24 hours, from the cattle, administered with the compound at 5 mg/kg; outline: as §1
# [8] = tested on: Calliphoridae; assay: Mortality percentage on day 3 in Blowfly larvae after their exposure to sera for 24 hours, from the cattle administered with the compound at 5 mg/kg; outline: as §1
# [9] = tested on: Stomoxys calcitrans; assay: Mortality percentage on 1 day in Adult stable flies after their exposure to sera for 24 hours, from the cattle, administered with the compound at 5 mg/kg; outline: as §1
# [10] = tested on: Stomoxys calcitrans; assay: In vitro insecticidal activity in bovine serum against adult stable fly
# Outline: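 Twenty chilled 5-day-old hungry adult Stomoxys calcitrans in covered petri dish exposed to compound in bovine serum on saturated dental wick, incubated 24 or 48 h.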
# [11] = tested on: Stomoxys calcitrans; assay: Mortality percentage on day 6 in Adult stable flies after their exposure to sera for 48 hours, from the cattle, administered with the compound at 5 mg/kg; outline: as §2
# [12] = tested on: Stomoxys calcitrans; assay: Mortality percentage on day 5 in Adult stable flies after their exposure to sera for 24 hours, from the cattle, administered with the compound at 5 mg/kg; outline: as §1
# [13] = tested on: Calliphoridae; assay: Mortality percentage on day 1 in Blowfly larvae after their exposure to sera for 24 hours, from the cattle administered with the compound at 5 mg/kg; outline: as §1
# [14] = tested on: Calliphoridae; assay: Mortality percentage on day 4 in Blowfly larvae after their exposure to sera for 48 hours, from the cattle administered with the compound at 5 mg/kg; outline: as §2
# [15] = tested on: Stomoxys calcitrans; assay: In vivo insecticidal activity against adult stable fly in serum collected from calves administered with 1.0 mg/kg
# [16] = tested on: Stomoxys calcitrans; assay: Mortality percentage on 0 day in Adult stable flies after their exposure to sera for 24 hours, from the cattle, administered with the compound at 5 mg/kg; outline: as §1
# [17] = tested on: Stomoxys calcitrans; assay: In vitro insecticidal activity against adult stable fly in serum collected from calves administered with 1 mg/kg
# [18] = tested on: Stomoxys calcitrans; assay: Mortality percentage on day 6 in Adult stable flies after their exposure to sera for 24 hours, from the cattle, administered with the compound at 5 mg/kg; outline: as §1
# [19] = tested on: Stomoxys calcitrans; assay: In vitro insecticidal activity against adult stable fly in serum collected from calves administered with 1.50 mg/kg; conditions: dose 1.5 mg/kg
# [20] = tested on: Calliphoridae; assay: Mortality percentage on day 5 in Blowfly larvae after their exposure to sera for 24 hours, from the cattle administered with the compound at 5 mg/kg; outline: as §1
# [21] = tested on: Calliphoridae; assay: In vitro insecticidal activity in bovine serum against Blowfly larvae
# Outline: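 In vitro bait: ~50 first-instar blowflies placed on dental wick saturated with compound in bovine serum, in loosely plugged tube, 27 °C, 55% RH, under fluorescent light, 24 h.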
# [22] = tested on: Calliphoridae; assay: Mortality percentage on day 6 in Blowfly larvae after their exposure to sera for 48 hours, from the cattle administered with the compound at 5 mg/kg; outline: as §2
# [23] = tested on: Stomoxys calcitrans; assay: Mortality percentage on day 3 in Adult stable flies after their exposure to sera for 24 hours, from the cattle, administered with the compound at 5 mg/kg; outline: as §1
# [24] = tested on: Calliphoridae; assay: Mortality percentage on day 3 in Blowfly larvae after their exposure to sera for 48 hours, from the cattle administered with the compound at 5 mg/kg; outline: as §2
# [25] = tested on: Stomoxys calcitrans; assay: In vitro insecticidal activity against adult stable fly in serum collected from calves administered with 0.75 mg/kg
# [26] = tested on: Stomoxys calcitrans; assay: Mortality percentage on day 3 in Adult stable flies after their exposure to sera for 48 hours, from the cattle, administered with the compound at 5 mg/kg; outline: as §2
# [27] = tested on: Calliphoridae; assay: In vivo insecticidal activity against Larval blowfly from calves administered with 1.50 mg/kg; conditions: dose 1.5 mg/kg; outline: as §3
# [28] = tested on: Stomoxys calcitrans; assay: Mortality percentage on day 5 in Adult stable flies after their exposure to sera for 48 hours, from the cattle, administered with the compound at 5 mg/kg; outline: as §2
# [29] = tested on: Calliphoridae; assay: Mortality percentage on day 0 in Blowfly larvae after their exposure to sera for 24 hours, from the cattle administered with the compound at 5 mg/kg; outline: as §1
# [30] = tested on: Calliphoridae; assay: Mortality percentage on day 2 in Blowfly larvae after their exposure to sera for 24 hours, from the cattle administered with the compound at 5 mg/kg; outline: as §1
# [31] = tested on: Stomoxys calcitrans; assay: In vivo insecticidal activity against adult stable fly in serum collected from calves administered with 1.50 mg/kg; conditions: dose 1.5 mg/kg
# [32] = tested on: Calliphoridae; assay: In vivo insecticidal activity against Larval blowfly from calves administered with 1.0 mg/kg; outline: as §3
# [33] = tested on: Stomoxys calcitrans; assay: In vivo insecticidal activity against adult stable fly in serum collected from calves administered with 0.50 mg/kg; conditions: dose 0.5 mg/kg
# [34] = tested on: Stomoxys calcitrans; assay: In vitro insecticidal activity against adult stable fly in serum collected from calves administered with 0.50 mg/kg; conditions: dose 0.5 mg/kg
# [35] = tested on: Stomoxys calcitrans; assay: Mortality percentage on day 7 in Adult stable flies after their exposure to sera for 24 hours, from the cattle, administered with the compound at 5 mg/kg; outline: as §1
# [36] = tested on: Calliphoridae; assay: In vivo insecticidal activity against Larval blowfly from calves administered with 0.75 mg/kg; outline: as §3
# [37] = tested on: Calliphoridae; assay: In vivo insecticidal activity against Larval blowfly from calves administered with 0.20 mg/kg; conditions: dose 0.2 mg/kg; outline: as §3
# [38] = tested on: Stomoxys calcitrans; assay: In vitro insecticidal activity against adult stable fly in serum collected from calves administered with 0.35 mg/kg
# [39] = tested on: Stomoxys calcitrans; assay: In vivo insecticidal activity against adult stable fly in serum collected from calves administered with 1 mg/kg
# [40] = tested on: Stomoxys calcitrans; assay: In vitro insecticidal activity against adult stable fly in serum collected from calves administered with 1.00 mg/kg
smiles,measurement,setting,value
O=C(/C=C(\[O-])c1cc(Cl)cc(Cl)c1)C(F)(F)C(F)(F)F.[Na+],mortality at 5 mg/kg,[1],0%
same,mortality at 5 mg/kg,[2],0%
same,mortality at 5 mg/kg,[3],0%
same,mortality at 5 mg/kg,[4],0%
same,Activity,[5],4 day of onset
same,Activity,[6],6 day of onset
same,mortality at 5 mg/kg,[7],55%
same,mortality at 5 mg/kg,[8],0%
same,mortality at 5 mg/kg,[9],20%
same,Lowest effective concentration,[10],20 p.p.m.
same,mortality at 5 mg/kg,[11],30%
same,mortality at 5 mg/kg,[12],0%
same,mortality at 5 mg/kg,[13],0%
same,mortality at 5 mg/kg,[14],50%
same,Activity,[15],3 day of onset
same,mortality at 5 mg/kg,[16],0%
same,Activity,[17],3 day of onset
same,mortality at 5 mg/kg,[18],0%
same,Activity,[19],2 day of onset
same,mortality at 5 mg/kg,[20],0%
same,Lowest effective concentration,[21],40 p.p.m.
same,mortality at 5 mg/kg,[22],0%
same,mortality at 5 mg/kg,[23],45%
same,mortality at 5 mg/kg,[24],100%
same,Activity,[25],4 day of onset
same,mortality at 5 mg/kg,[26],100%
same,Activity,[27],2 day of onset
same,mortality at 5 mg/kg,[28],80%
same,mortality at 5 mg/kg,[29],0%
same,mortality at 5 mg/kg,[30],0%
same,Activity,[31],2 day of onset
same,Activity,[32],5 day of onset
same,Activity,[33],6 day of onset
same,Activity,[34],6 day of onset
same,mortality at 5 mg/kg,[35],10%
same,Activity,[36],4 day of onset
O=C(/C=C(\[O-])c1cc(Cl)cc(Cl)c1)C(F)(F)F.[Na+],Lowest effective concentration,[10],25 p.p.m.
same,Lowest effective concentration,[21],20 p.p.m.
O=C(/C=C(\[O-])c1cc(Cl)cc(Cl)c1)C(F)(F)C(F)(F)C(F)(F)F.[Na+],Activity,[37],5 day of onset
same,Activity,[6],8 day of onset
same,Lowest effective concentration,[10],25 p.p.m.
same,Lowest effective concentration,[21],15 p.p.m.
same,Activity,[33],4 day of onset
same,Activity,[34],4 day of onset
same,Activity,[38],9 day of onset
same,Activity,[39],3 day of onset
same,Activity,[40],3 day of onset
O=C(/C=C(\[O-])c1cccc(C(F)(F)F)c1)C(F)(F)C(F)(F)C(F)(F)F.[Na+],Lowest effective concentration,[10],35 p.p.m.
same,Lowest effective concentration,[21],40 p.p.m.
CNC(=O)Oc1cccc2c1OC(C)(C)C2 [CARBOFURAN],Lowest effective concentration,[10],1 p.p.m.
same,Lowest effective concentration,[21],5 p.p.m.
Cc1c(COC(=O)C2C(/C=C(\Cl)C(F)(F)F)C2(C)C)cccc1-c1ccccc1 (stereo not drawn),Lowest effective concentration,[10],25 p.p.m.
same,Lowest effective concentration,[21],5 p.p.m.
O=C(/C=C(\[O-])c1ccc(C(F)(F)F)cc1)C(F)(F)C(F)(F)C(F)(F)F.[Na+],Lowest effective concentration,[10],30 p.p.m.
same,Lowest effective concentration,[21],35 p.p.m.
CC[C@H](C)[C@H]1O[C@]2(C=C[C@@H]1C)C[C@@H]1C[C@@H](C/C=C(\C)[C@@H](O[C@H]3C[C@H](OC)[C@@H](O[C@H]4C[C@H](OC)[C@@H](O)[C@H](C)O4)[C@H](C)O3)[C@@H](C)/C=C/C=C3\CO[C@@H]4[C@H](O)C(C)=C[C@@H](C(=O)O1)[C@]34O)O2 [ABAMECTIN COMPONENT B1A],Lowest effective concentration,[10],10 p.p.m.
same,Lowest effective concentration,[21],0.5 p.p.m.
O=C(/C=C(\[O-])c1cc(Br)cc(Br)c1)C(F)(F)C(F)(F)C(F)(F)F.[Na+],Lowest effective concentration,[10],25 p.p.m.
same,Lowest effective concentration,[21],25 p.p.m.
O=C(/C=C(\[O-])c1ccc(F)c(F)c1)C(F)(F)C(F)(F)C(F)(F)F.[Na+],Lowest effective concentration,[10],25 p.p.m.
same,Lowest effective concentration,[21],30 p.p.m.
O=C(/C=C(\[O-])c1ccc(Cl)c(Cl)c1)C(F)(F)C(F)(F)C(F)(F)F.[Na+],Lowest effective concentration,[10],25 p.p.m.
same,Lowest effective concentration,[21],30 p.p.m.
O=C(/C=C(\[O-])c1ccc(Cl)cc1)C(F)(F)C(F)(F)C(F)(F)F.[Na+],Lowest effective concentration,[10],25 p.p.m.
same,Lowest effective concentration,[21],50 p.p.m.
O=C(/C=C(\[O-])c1cc(Cl)cc(Cl)c1)C(F)(F)C(F)F.[Na+],Lowest effective concentration,[10],20 p.p.m.
same,Lowest effective concentration,[21],25 p.p.m.
same,Activity,[40],5 day of onset
